How the values were obtained:
Human alphaherpesvirus 1 [1] = assay: Antiviral activity against Herpes simplex virus 1 KOS infected in human HEL cells assessed as inhibition of virus-induced cytopathic effect; type: functional, cell-based; details: Human alphaherpesvirus 1, KOS
In short: (§1)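 Confluent HEL fibroblast monolayers were inoculated in 96-well plates with 100 CCID50 of virus in the presence of serially varied compound concentrations. Cytopathicity was scored once untreated infected controls reached full CPE.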

[2] = system: Human immunodeficiency virus 1; assay: Antiviral activity against HIV1 X4LAI.04 infected in human tonsillar tissues assessed as inhibition of virus-induced cytopathic effect by p24gag-based luminex assay; type: functional; details: Human immunodeficiency virus 1, X4LAI.04
In short: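 Tonsillectomy tissue blocks of 2–3 mm³ were cultured on collagen sponge gels at the air–liquid interface, 27 blocks per donor per condition. Blocks were pretreated with compound overnight, infected with HIV-1 X4LAI.04 and cultured 12 days, with drug replenished at each medium change every 3 days. Medium p24 was measured by Luminex. Inhibition was calculated against untreated tissue, and EC50 was derived from it.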

Human alphaherpesvirus 2 = assay: Antiviral activity against Herpes simplex virus 2 G infected in human HEL cells assessed as inhibition of virus-induced cytopathic effect; type: functional, cell-based; details: Human alphaherpesvirus 2, strain G; in short: as §1
Human betaherpesvirus 5 [3] = assay: Antiviral activity against human cytomegalovirus AD-169 infected in human HEL cells assessed as inhibition of virus-induced cytopathic effect; type: functional, cell-based; details: Human betaherpesvirus 5, AD-169, HEL; in short: as §1
HEL = assay: Cytotoxicity against human HEL cells assessed as cell growth inhibition by cell counting method; type: cell-based
Human alphaherpesvirus 3 [4] = assay: Antiviral activity against thymidine kinase deficient Varicella-Zoster virus 07-1 infected in human HEL cells assessed as inhibition of virus-induced cytopathic effect; type: functional, cell-based; details: Human alphaherpesvirus 3, 07-1, HEL
In short: (§2)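 Confluent HEL fibroblast cultures were inoculated with 20 PFU of VZV in the presence of varying compound concentrations. Plaque formation was recorded once untreated infected controls reached completion.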

[5] = system: Human immunodeficiency virus 1; assay: Antiviral activity against HIV1 X4LAI.04 infected in human MT4 cells assessed as decrease in viral replication by p24gag-based luminex assay; type: functional, cell-based; details: Human immunodeficiency virus 1, X4LAI.04, MT4
In short: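 10^6 MT-4 cells were infected with HIV-1 X4LAI.04 (7 ng p24) for 2 h at 37 °C, then washed with PBS and resuspended. Compounds were added and cultures were kept 3 days at 37 °C. Supernatant p24 was measured by bead-based Luminex. Inhibition was calculated as (1 − p24 treated/p24 untreated) × 100, and EC50 was derived from it.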

[6] = Cytotoxicity against human HEL cells assessed as alteration to cell morphology by microscopic analysis; type: cell-based
In short: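 Minimal cytotoxic concentration is the compound concentration giving a microscopically visible alteration of HEL cell morphology, scored in the antiviral assay cultures.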

CCRF-CEM = assay: (§3) Cytostatic activity human CEM cells assessed as reduction in cell viability after 72 hrs by cell counting method; type: cell-based; details: ccrf-cem, 72 h
In short: (§4)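 (5–7.5) × 10^? CEM cells per well were grown with compound for 72 h at 37 °C under humidified CO2. Cells were counted in a Coulter counter.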

Human betaherpesvirus 5 [7] = assay: Antiviral activity against human cytomegalovirus Davis infected in human HEL cells assessed as inhibition of virus-induced cytopathic effect; type: functional, cell-based; details: Human betaherpesvirus 5, Davis; in short: as §1
Human alphaherpesvirus 3 [8] = assay: Antiviral activity against Varicella-Zoster virus OKA infected in human HEL cells assessed as inhibition of virus-induced cytopathic effect; type: functional, cell-based; details: Human alphaherpesvirus 3, strain Oka vaccine; in short: as §2
Human alphaherpesvirus 1 [9] = assay: Antiviral activity against ACV-resistant thymidine kinase deficient Herpes simplex virus 1 KOS infected in human HEL cells assessed as inhibition of virus-induced cytopathic effect; type: functional, cell-based; details: Human alphaherpesvirus 1, KOS; in short: as §1
MT4 = assay: Cytotoxicity against human MT4 cells assessed as reduction in cell viability by cell counting method; type: cell-based
In short: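 MT-4 cultures, untreated or treated, were assessed with an automated cell counter using propidium iodide staining to enumerate total and dead cells.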

[10] = Selectivity index, ratio of IC50 for human MT4 cells to EC50 for HIV1 X4LAI.04; type: toxicity; details: read-out: Ratio IC50/EC50
[11] = as §3; type: cell-based, CCRF-CEM; details: CEM cells (CCRF-CEM); in short: as §4
[12] = Drug metabolism assessed as carboxypeptidase Y (unknown origin)-mediated metabolite 81 formation measured after 24 hrs by [31P]-NMR spectroscopic analysis; type: ADME; details: human
[13] = Drug metabolism assessed as carboxypeptidase Y (unknown origin)-mediated metabolite 81 peak measured with in 1 hr by [31P]-NMR spectroscopic analysis; type: ADME; details: human
[14] = Drug metabolism assessed as carboxypeptidase Y (unknown origin)-mediated metabolite 79 formation measured after 14 hrs by [31P]-NMR spectroscopic analysis; type: ADME; details: human
[15] = Drug metabolism assessed as carboxypeptidase Y (unknown origin)-mediated metabolite 81 peak measured after 14 hrs by [31P]-NMR spectroscopic analysis; type: ADME; details: human
[16] = Drug metabolism assessed as carboxypeptidase Y (unknown origin)-mediated metabolite 81 peak measured after 15 mins by [31P]-NMR spectroscopic analysis; type: ADME; details: human
[17] = Drug metabolism assessed as carboxypeptidase Y (unknown origin)-mediated metabolite 79 formation measured after 15 mins by [31P]-NMR spectroscopic analysis; type: ADME; details: human

Row | SMILES | EC50 (Human alphaherpesvirus 1 [1]) [µM] | EC50 [2] [µM] | EC50 (Human alphaherpesvirus 2) [µM] | EC50 (Human betaherpesvirus 5 [3]) [µM] | CC50 (HEL) [µM] | EC50 (Human alphaherpesvirus 3 [4]) [µM] | EC50 [5] [µM] | MCC [6] [µM] | CC50 (CCRF-CEM) [µM] | EC50 (Human betaherpesvirus 5 [7]) [µM] | EC50 (Human alphaherpesvirus 3 [8]) [µM] | EC50 (Human alphaherpesvirus 1 [9]) [µM] | IC50 (MT4) [µM] | other results
1 | COc1nc(N)nc2c1ncn2CCC(CO)CO | > 100 | > 30 | > 100 | > 50 | > 100 | > 50 | > 150 | 50 to 100 | 246 | > 50 | 22.8 | > 100 | > 150 | –
2 | COc1nc(N)nc2c1ncn2CCC(CO)COP(=O)(N[C@@H](C)C(=O)OCc1ccccc1)Oc1ccccc1 (stereo not given in full) | 39 | 0.9 | 29 | 31.6 | ≥ 83 | 22.2 | 1.1 | 50 to 100 | 32 | 7.9 | 17.1 | 39 | 23 | selectivity ratio [10]: 2.1
3 | Nc1nc(O)c2ncn(COC(CO)CO)c2n1 [GANCICLOVIR] | – | 5 | 0.04 | – | 273 | – | > 50 | 100 to 350 | – | – | – | – | > 50 | CC50 at 72 h [11]: > 100 µM
4 | CC(C)OC(=O)[C@H](C)NP(=O)(OCC(CO)OCn1cnc2c(=O)[nH]c(N)nc21)Oc1cccc2ccccc12 (stereo not given in full) | 2 | – | 3 | > 50 | > 50 | ≥ 10.8 | 40 | > 100 | 35 | 6.8 | ≥ 23.5 | ≥ 75 | 150 | Drug metabolism [12]: Metabolite_Notdetected; Drug metabolism [13]: Metabolite_Detected
5 | Nc1nc(O)c2ncn(CSC(CO)CO)c2n1 | 0.4 | > 30 | 0.5 | > 50 | > 100 | > 50 | > 150 | 50 to 100 | > 500 | 40.8 | 6.9 | 1.6 | > 150 | –
6 | Nc1nc2c(ncn2CCC(CO)CO)c(=O)[nH]1 [PENCICLOVIR] | – | 11 | – | > 50 | > 100 | 10.2 | > 150 | > 100 | – | > 50 | – | 4 | > 150 | –
7 | CCOC(=O)[C@H](C)NP1(=O)OCC(OCn2cnc3c(=O)[nH]c(N)nc32)CO1 (stereo not given in full) | – | 4.6 | – | – | – | – | 22 | – | – | – | – | – | > 150 | –
8 | CCCOC(=O)[C@H](C)NP(=O)(OCC(CCn1cnc2c(OC)nc(N)nc21)COP(=O)(N[C@@H](C)C(=O)OCCC)Oc1cccc2ccccc12)Oc1cccc2ccccc12 (stereo not given in full) | > 100 | – | > 100 | 32 | 4.9 | 8.1 | 9.7 | 50 to 100 | 6.8 | 40 | 6.1 | > 100 | 20 | Drug metabolism [14]: Metabolite_Detected; Drug metabolism [15]: Metabolite_Detected
9 | C[C@H](NP(=O)(OCC(CO)CCn1cnc2c(=O)[nH]c(N)nc21)Oc1cccc2ccccc12)C(=O)OCc1ccccc1 (stereo not given in full) | 73 | – | 79 | > 50 | > 100 | > 50 | 21 | 50 to 100 | 138 | > 50 | 9.3 | > 100 | 100 | Drug metabolism [16]: Metabolite_Detected; Drug metabolism [17]: Metabolite_Detected
10 | C[C@H](NP(=O)(OCC(CO)OCn1cnc2c(=O)[nH]c(N)nc21)Oc1cccc2ccccc12)C(=O)OCc1ccccc1 (stereo not given in full) | 0.4 | 11 | 0.5 | 9.5 | – | 28.2 | 8 | > 100 | – | 6.5 | 9.5 | 3 | 100 | –
11 | C[C@H](NP(=O)(OCC(COP(=O)(N[C@@H](C)C(=O)OCc1ccccc1)Oc1ccccc1)SCn1cnc2c(=O)[nH]c(N)nc21)Oc1ccccc1)C(=O)OCc1ccccc1 (stereo not given in full) | > 100 | > 3 | > 100 | > 50 | > 100 | > 50 | 24 | 50 to 100 | 77 | > 50 | 23 | > 100 | 21 | –
12 | Nc1nc(Cl)c2ncn(CCC(CO)CO)c2n1 | > 100 | > 60 | > 100 | > 50 | > 100 | > 50 | > 150 | 50 to 100 | 400 | > 50 | > 50 | > 100 | > 150 | –
13 | C[C@H](NP(=O)(OCC(CO)CCn1cnc2c(=O)[nH]c(N)nc21)Oc1ccccc1)C(=O)OCc1ccccc1 (stereo not given in full) | 8 | > 20 | 16 | > 50 | > 100 | 45 | 10 | 50 to 100 | > 250 | > 50 | 2.6 | ≥ 100 | > 150 | –
14 | CC(=O)OCC(CO)OCn1cnc2c(Cl)nc(N)nc21 (stereo not given) | – | > 10 | – | – | – | – | > 150 | – | ≥ 250 | – | – | – | > 150 | –
